ChEMBL document CHEMBL1127501, “TcO(PnA.O-1-(2-nitroimidazole)) [BMS-181321], a new technetium-containing nitroimidazole complex for imaging hypoxia: synthesis, characterization, and xanthine oxidase-catalyzed reduction” (J Med Chem, 1994)

Columns and labels:
[1] = Half life for the nitro group loss in xanthime oxidase enzyme assay in 5%DMF with no hypoxanthine control at 0.1 mM; No reaction seen; assay type: ADME; details: 100 µM
[2] = Half life for the nitro group loss in xanthime oxidase enzyme assay in 5%DMF with no enzyme control at 0.1 mM; No reaction seen; assay type: ADME; details: 100 µM
[3] = (§1) Half life for the nitro group loss in xanthine oxidase enzyme assay in 5%DMF at 0.1 mM; assay type: ADME; details: 100 µM
How it was run: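 Nitro compound at 100 µM with 4 mM hypoxanthine and 0.2 units/mL cow milk xanthine oxidase, in 0.1 M phosphate/EDTA pH 7.4 containing 5% DMF. Solutions were argon-deoxygenated before the enzyme was injected by gas-tight syringe. Loss of the 326 nm nitroimidazole absorbance was followed by UV/vis, and the half-life derived from the time course.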

[4] = biological target: Xanthine dehydrogenase/oxidase (Bos taurus, UniProt P80457); test: Reaction rate was evaluated for the compound with hypoxanthine as reducing substrate in 5% DMF expressed as nM/min/unit XOD
[5] = Half life for the nitro group loss in xanthine oxidase enzyme assay in 5 %DMF at 0.1 mM; No rection seen; assay type: ADME; details: 100 µM
xanthine oxidase [6] = test: Half life for the nitro group loss in xanthine oxidase enzyme assay in 0.2%DMF at 0.1 mM; assay type: ADME
How it was run: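 Anaerobic assay in argon-purged, septum-sealed cuvette: 100 µM nitro compound, 4 mM hypoxanthine, 0.2 units/mL bovine milk xanthine oxidase, 0.1 M phosphate/EDTA pH 7.4, 0.2% DMF final. Nitro absorbance at 326 nm read every 5 min and converted to concentration. Half-life taken from plots of log[% remaining] vs time.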

xanthine oxidase [7] = test: as §1

Sequence of Xanthine dehydrogenase/oxidase (P80457 whole entry): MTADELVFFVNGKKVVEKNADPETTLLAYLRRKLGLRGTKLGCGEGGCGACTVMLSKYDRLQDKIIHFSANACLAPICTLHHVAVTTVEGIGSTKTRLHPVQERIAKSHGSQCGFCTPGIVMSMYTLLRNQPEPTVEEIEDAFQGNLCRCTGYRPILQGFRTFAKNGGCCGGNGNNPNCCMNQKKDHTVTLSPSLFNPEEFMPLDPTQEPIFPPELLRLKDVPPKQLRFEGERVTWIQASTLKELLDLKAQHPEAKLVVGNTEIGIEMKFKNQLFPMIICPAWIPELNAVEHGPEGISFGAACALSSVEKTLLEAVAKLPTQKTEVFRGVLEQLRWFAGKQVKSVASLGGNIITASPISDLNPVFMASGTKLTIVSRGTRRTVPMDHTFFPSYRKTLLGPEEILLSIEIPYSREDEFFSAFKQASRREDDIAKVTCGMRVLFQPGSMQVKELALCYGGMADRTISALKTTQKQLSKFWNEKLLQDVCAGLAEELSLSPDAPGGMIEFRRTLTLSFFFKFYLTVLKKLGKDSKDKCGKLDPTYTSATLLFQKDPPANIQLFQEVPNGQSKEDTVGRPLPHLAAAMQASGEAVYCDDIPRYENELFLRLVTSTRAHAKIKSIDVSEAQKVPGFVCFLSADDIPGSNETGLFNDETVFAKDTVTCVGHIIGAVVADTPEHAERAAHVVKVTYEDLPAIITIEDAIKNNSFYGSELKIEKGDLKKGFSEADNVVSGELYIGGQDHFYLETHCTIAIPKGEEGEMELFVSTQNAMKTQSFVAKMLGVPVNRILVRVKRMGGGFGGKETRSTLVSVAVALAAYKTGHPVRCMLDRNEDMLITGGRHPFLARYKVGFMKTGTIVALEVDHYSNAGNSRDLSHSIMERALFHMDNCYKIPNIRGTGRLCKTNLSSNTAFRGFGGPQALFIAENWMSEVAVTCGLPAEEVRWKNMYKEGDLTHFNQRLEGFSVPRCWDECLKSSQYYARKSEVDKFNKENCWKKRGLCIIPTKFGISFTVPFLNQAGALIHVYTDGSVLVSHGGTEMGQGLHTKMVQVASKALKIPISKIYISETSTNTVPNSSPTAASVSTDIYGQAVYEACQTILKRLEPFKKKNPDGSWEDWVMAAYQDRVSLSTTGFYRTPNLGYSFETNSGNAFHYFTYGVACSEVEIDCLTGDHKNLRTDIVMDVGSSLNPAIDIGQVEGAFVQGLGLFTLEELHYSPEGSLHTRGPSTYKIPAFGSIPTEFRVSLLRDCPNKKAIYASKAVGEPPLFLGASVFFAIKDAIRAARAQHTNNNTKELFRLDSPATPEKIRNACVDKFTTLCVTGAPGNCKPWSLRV

TcO(PnA.O-1-(2-nitroimidazole))
T1/2 [1]: Not Active | T1/2 [2]: Not Active | T1/2 [3]: 2 h | Rate [4]: 1.5 nM min-1 (unit XOD)-1

TCO(PNAO)
T1/2 [5]: Not Active

Cc1ncc([N+](=O)[O-])n1CCO [METRONIDAZOLE]
half-life at 100 µM (xanthine oxidase [6]): > 20 h

COCC(O)Cn1ccnc1[N+](=O)[O-] (stereo not drawn) [MISONIDAZOLE]
Rate [4]: 3.7 nM min-1 (unit XOD)-1 | half-life at 100 µM (xanthine oxidase [7]): 1 h
